Active and inactive are the calls of the source. The calls are words filed in the database; no cut-off is given here.
Key:
MDA-MB-468 [1] = experiment: Cell cycle arrest in human MDA-MB-468 cells assessed as accumulation at subG1 phase at 8 nM after 24 hrs by DAPI-staining based FACS analysis (reference value: 0.2%); type: functional
MDA-MB-231 [2] = experiment: Antiproliferative activity against ER/PR/HER2 deficient human MDA-MB-231 cells after 72 hrs by SRB assay; type: functional, cell-based; conditions: MDA-MB-231, 72 h
In short: (§1)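 SRB antiproliferative assay (modified NCI protocol). Cells seeded per well (SK-BR-3, MDA-MB-231, T47D, HT-1080, HT-1080 CYP1A1 and empty-vector: 3.0 x 10^3; MDA-MB-468: 5.0 x 10^3; MCF7: 7.5 x 10^3), preincubated 24 h. DMSO-solubilized drug added at 0.75 to 1.0 x 10^5 nM, then 72 h. Fixed with cold 10% TCA, stained with 0.1% sulforhodamine B, absorbance read at 530-565 nm. At least two experiments, triplicate cultures.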

MDA-MB-468 [3] = experiment: Antiproliferative activity against ER/PR/HER2 deficient human MDA-MB-468 cells after 72 hrs by SRB assay; type: functional, cell-based; conditions: MDA-MB-468, 72 h; in short: as §1
T47D = experiment: Antiproliferative activity against ER/PR/HER2 expressing human T47D cells after 72 hrs by SRB assay; type: functional, cell-based; in short: as §1
SK-BR-3 = experiment: Antiproliferative activity against ER/PR deficient and HER2 expressing human SKBR3 cells after 72 hrs by SRB assay; type: functional, cell-based; conditions: SK-BR-3, 72 h; in short: as §1
MCF7 = experiment: Antiproliferative activity against human MCF7 cells after 72 hrs by SRB assay; type: functional, cell-based; conditions: MCF7, 72 h; in short: as §1
[4] = Selectivity ratio of IC50 for ER/PR/HER2 deficient human MDA-MB-231 cells to IC50 for ER/PR/HER2 deficient human MDA-MB-468 cells; type: functional
In short: (§2)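 Ratio is IC50 in reference line over IC50 in sensitive line. […] Cells in DMEM with 5% calf serum at 37 °C. At least two experiments, triplicate cultures; assay accepted when relative SD < 10%.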

[5] = Selectivity ratio of IC50 for ER/PR/HER2 deficient human MDA-MB-231 cells to IC50 for ER/PR/HER2 expressing human T47D cells; type: functional; in short: as §2
[6] = Selectivity ratio of IC50 for ER/PR/HER2 deficient human MDA-MB-231 cells to IC50 for ER/PR deficient and HER2 expressing human SKBR3 cells; type: functional; in short: as §2
[7] = Selectivity ratio of IC50 for ER/PR/HER2 deficient human MDA-MB-231 cells to IC50 for human MCF7 cells; type: functional; in short: as §2
Cytochrome P450 1A1 = target: T1, Cytochrome P450 1A1 (Homo sapiens, UniProt P04798); experiment: Inhibition of human supersomes CYP1A1-mediated 7-ethoxyresorufin conversion to fluorescent resorufin preincubated with 7-ethoxyresorufin for 5 mins followed by addition of NADPH regenerating system measured for 15 mins by EROD assay; type: ADME
T1 sequence (P04798 whole entry): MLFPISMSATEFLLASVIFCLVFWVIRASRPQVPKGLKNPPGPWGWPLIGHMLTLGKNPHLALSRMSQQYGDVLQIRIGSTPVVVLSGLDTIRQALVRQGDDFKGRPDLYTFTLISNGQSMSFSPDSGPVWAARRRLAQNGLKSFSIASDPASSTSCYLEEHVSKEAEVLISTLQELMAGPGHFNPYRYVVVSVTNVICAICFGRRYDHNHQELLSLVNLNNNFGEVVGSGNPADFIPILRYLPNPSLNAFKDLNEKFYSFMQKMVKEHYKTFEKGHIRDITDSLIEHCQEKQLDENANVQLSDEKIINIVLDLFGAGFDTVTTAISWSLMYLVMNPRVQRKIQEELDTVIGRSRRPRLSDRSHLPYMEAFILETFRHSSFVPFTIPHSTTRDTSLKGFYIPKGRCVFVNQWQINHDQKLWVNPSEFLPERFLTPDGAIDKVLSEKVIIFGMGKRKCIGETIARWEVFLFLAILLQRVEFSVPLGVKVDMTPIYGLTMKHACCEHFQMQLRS
In short: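 EROD assay with human CYP1A1 supersomes containing reductase, in potassium phosphate buffer. Drug final 32–31 600 nM and 7-ethoxyresorufin 94–3 000 nM, with 0.35% DMSO, preincubated 5 min at 37 °C. Reaction started with NADPH-regenerating system and 0.15 pmol CYP1A1 in 150 µL. Initial velocity taken from 1–5 min; Vmax and Km from Lineweaver-Burk plot.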

Homo sapiens = organism: Homo sapiens; experiment: Destabilization of microtubule network in human MDA-MB-468 cells at 8 nM after 24 hrs by fluorescence microscopic analysis; type: cell-based
HT-1080 [8] = experiment: Antiproliferative activity against human wild type HT1080 cells after 72 hrs by SRB assay; type: functional, cell-based; conditions: HT-1080, 72 h; in short: as §1
HT-1080 [9] = experiment: Antiproliferative activity against human HT1080 cells transfected with pCMV6-AC empty plasmid after 72 hrs by SRB assay; type: functional, cell-based; conditions: HT-1080, 72 h; in short: as §1
HT-1080 [10] = experiment: Antiproliferative activity against human HT1080 cells transfected with CYP1A1 after 72 hrs by SRB assay; type: functional, cell-based; conditions: HT-1080, 72 h; in short: as §1
HT-1080 [11] = experiment: Selectivity ratio of IC50 for HT1080 cells transfected with pCMV6-AC empty plasmid to IC50 for human HT1080 cells transfected with CYP1A1; type: functional
In short: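 Ratio is IC50 (HT-1080 empty vector) over IC50 (HT-1080 CYP1A1). Both lines stably transfected (pCMV6-AC plasmids) and kept under G418 selection, seeded at 3.0 x 10^3 cells. IC50s from SRB antiproliferative assay.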

HT-1080 [12] = experiment: Antitumor activity against human HT1080 cells implanted in chicken chorioallantoic membrane assessed as tumor growth inhibition at 1 ug/egg, iv administered on day 11 post implantation measured on day 17; type: functional
In short: (§3)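 Chick CAM tumor model using HT-1080 cells (wild-type or stably transfected with CYP1A1 or empty plasmid). Eggs incubated 10 d. On day 11, drug in DMSO (40 mM stock) was diluted in cremophor/EtOH/PBS (6.25/6.25/87.5), DMSO kept below 0.5%, and given iv in 100 µL to 10-12 eggs. Tumors excised on day 17 and wet-weighed. Two independent experiments (20-24 eggs); embryo deaths and toxicity recorded.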

HT-1080 [13] = experiment: Antitumor activity against CYP1A1 transfected human HT1080 cells implanted in chicken chorioallantoic membrane assessed as tumor growth inhibition at 1 ug/egg, iv administered on day 11 post implantation measured on day 17; type: functional; in short: as §3
HT-1080 [14] = experiment: Antitumor activity against empty plasmid transfected human HT1080 cells implanted in chicken chorioallantoic membrane assessed as tumor growth inhibition at 1 ug/egg, iv administered on day 11 post implantation measured on day 17; type: functional; in short: as §3
MDA-MB-231 [15] = experiment: Antiproliferative activity against ER/PR/HER2 deficient human MDA-MB-231 cells after 72 hrs in presence of phenol red by SRB assay; type: functional, cell-based; in short: as §1
MDA-MB-468 [16] = experiment: Cytotoxicity against human MDA-MB-468 cells after 72 hrs in presence of CYP inhibitor aniline by SRB assay; type: functional, cell-based
In short: (§4)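 MDA-MB-468 cells co-incubated for 72 h with drug plus a subtoxic concentration of a CYP inhibitor. Viability read by SRB assay: TCA fixation, sulforhodamine B staining, absorbance at 530-565 nm.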

MDA-MB-468 [17] = experiment: Cytotoxicity against human MDA-MB-468 cells after 72 hrs in presence of CYP inhibitor curcumin by SRB assay; type: functional, cell-based; in short: as §4

IC50 (MDA-MB-231 [2]) | IC50 (MDA-MB-468 [3]) | IC50 (T47D) | IC50 (SK-BR-3) | IC50 (MCF7) | IC50 (HT-1080 [8]) | IC50 (HT-1080 [9]) | IC50 (HT-1080 [10]) | SMILES | Ratio IC50 [4] | Ratio IC50 [5] | Ratio IC50 [6] | Ratio IC50 [7] | Ratio IC50 (HT-1080 [11]) | TGI (HT-1080 [12]) | TGI (HT-1080 [13]) | TGI (HT-1080 [14]) | other results
6.4 nM | 4.6 nM | 6.2 nM | 3.1 nM | 3.1 nM | 3.6 nM | 3.3 nM | 1.7 nM | COc1cc(OS(=O)(=O)c2ccc(N3CCNC3=O)cc2)cc(OC)c1OC | 1.4 | 1 | 2.1 | 2.1 | 1.9 | 51% | 32% | 21% | Activity (MDA-MB-468 [1]): 1.7%; Ki (Cytochrome P450 1A1): Not Active; Activity (Homo sapiens): Active
6000 nM | 10 nM | 20 nM | 2 nM | 5.5 nM | 5500 nM | 47000 nM | 13 nM | CCCCN1CCN(c2ccc(S(=O)(=O)Oc3cc(OC)c(OC)c(OC)c3)cc2)C1=O | 590 | 300 | 3000 | 1100 | 3600 | 15% | 49% | inactive | Ki (Cytochrome P450 1A1; read-out: Ki): 540 nM; Activity (MDA-MB-231 [15]): inactive; Activity (MDA-MB-468 [16]): Active; Activity (MDA-MB-468 [17]): Active

From ChEMBL document CHEMBL4014335, “Activation of Phenyl 4-(2-Oxo-3-alkylimidazolidin-1-yl)benzenesulfonates Prodrugs by CYP1A1 as New Antimitotics Targeting Breast Cancer Cells” (J Med Chem, 2017)
